One block for each compound: values may come before it. The source made the active and inactive calls. The calls are words filed in the database; no cut-off is given here.
How the values were obtained:
[1] = target: Glutamate NMDA receptor; test: Displacement of [3H]MDL-105519 from glycine binding site of NMDA receptor in rat cortical membrane by liquid scintillation counting; type: cell membranes
Outline: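 Washed rat cortical membranes in 50 mM Tris–HCl (pH 8.0) were incubated 45 min at 4 °C with [3H]MDL-105,519 (2 nM) plus buffer or displacer. Nonspecific binding was defined with excess unlabeled glycine. Samples were filtered on GF/B, washed three times with ice-cold buffer, and counted by liquid scintillation. Ki came from three determinations, each in triplicate.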

[2] = Ratio of drug level in cerebellum to blood of ddY mouse at 7.4 MBq, iv after 30 mins; type: ADME, organism-based
Outline: (§1)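 ddY mice (35–45 g) received about 7.4 MBq of [11C]radioligand in 0.2 ml into the tail vein and were decapitated at 1 or 30 min. Blood, cerebrum and cerebellum were gamma-counted with decay correction and expressed as % injected dose/g; tissue/blood ratios were derived. n=3 or 5.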

[3] = Ratio of drug level in cerebellum to blood of ddY mouse at 7.4 MBq, iv after 1 min; type: ADME, organism-based; outline: as §1
[4] = Biodistribution in ddY mouse cerebrum assessed per gram of tissue at 7.4 MBq, iv after 1 min by gamma counting; type: ADME, organism-based; conditions: in vivo; outline: as §1
[5] = Biodistribution in ddY mouse cerebrum assessed per gram of tissue at 7.4 MBq, iv after 30 mins by gamma counting; type: ADME, organism-based; conditions: in vivo, 0.5 h; outline: as §1
[6] = tested on: Cerebellum; test: Biodistribution in ddY mouse cerebellum assessed per gram of tissue at 7.4 MBq, iv after 1 min by gamma counting; type: ADME, organism-based; conditions: in vivo; outline: as §1
[7] = Ratio of drug level in cerebrum to blood of ddY mouse at 7.4 MBq, iv after 30 mins; type: ADME, organism-based; outline: as §1
[8] = tested on: Blood; test: Biodistribution in ddY mouse blood assessed per gram of tissue at 7.4 MBq, iv after 1 min by gamma counting; type: ADME, organism-based; conditions: in vivo; outline: as §1
[9] = Ratio of drug level in cerebrum to blood of ddY mouse at 7.4 MBq, iv after 1 min; type: ADME, organism-based; outline: as §1
[10] = tested on: Blood; test: Biodistribution in ddY mouse blood assessed per gram of tissue at 7.4 MBq, iv after 30 mins by gamma counting; type: ADME, organism-based; conditions: in vivo, 0.5 h; outline: as §1
[11] = tested on: Cerebellum; test: Biodistribution in ddY mouse cerebellum assessed per gram of tissue at 7.4 MBq, iv after 30 mins by gamma counting; type: ADME, organism-based; conditions: in vivo, 0.5 h; outline: as §1
[12] = n-Octanol-sodium phosphate buffer partition coefficient, log D at pH 7.4 after 15 mins by shake-flask method; type: physicochemical
Outline: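 Compound (1–2 mg) was shaken 15 min at ambient temperature in n-octanol and 10 mM phosphate buffer (pH 7.4). The mixture was centrifuged at 2500 rpm for 5 min, and both layers were analysed by HPLC (n=3).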

[13] = target: T1, Glutamate NMDA receptor (Rattus norvegicus) (UniProt P35439+Q00959+Q00960+Q00961+Q62645+Q8VHN2+Q9R1M7); test: Binding affinity to glycine binding site of NMDA receptor in thalamus of rat brain by autoradiography; type: tissue-based; conditions: tested as the 11C-labelled form
Outline: (§2)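 Rat brain sagittal sections were preincubated 30 min at 25 °C in 50 mM Tris–HCl (pH 7.4), then incubated 30 min at 25 °C with the [11C]radioligand (1.59–2.13 nM). Sections were rinsed twice for 3 min in cold buffer, dipped in cold water, dried, and exposed to imaging plates for 60 min. Nonspecific binding was taken with the corresponding unlabeled ligand; specific binding is given per region.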

[14] = target: T1, Glutamate NMDA receptor (Rattus norvegicus); test: Binding affinity to glycine binding site of NMDA receptor in hippocampus of rat brain by autoradiography in presence of glycine-site agonist D-serine; type: tissue-based; conditions: tested as the 11C-labelled form
Outline: (§3)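 Hippocampal binding on rat brain slices: 30 min at 25 °C in 50 mM Tris–HCl (pH 7.4) with [11C]radioligand (1.59–2.13 nM), with or without a glycine-site drug (agonists at 1 mM). Slices were rinsed, dried and exposed to imaging plates for 60 min. PSL with drug was divided by PSL without drug to give % total binding, averaged over at least triplicate sections from three animals.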

[15] = target: T1, Glutamate NMDA receptor (Rattus norvegicus); test: Binding affinity to glycine binding site of NMDA receptor in hippocampus of rat brain by autoradiography in presence of glycine-site antagonist methoxy-MDL-104653; type: tissue-based; conditions: tested as the 11C-labelled form; outline: as §3
[16] = target: T1, Glutamate NMDA receptor (Rattus norvegicus); test: Binding affinity to glycine binding site of NMDA receptor in hippocampus of rat brain by autoradiography in presence of glycine-site antagonist L-703717; type: tissue-based; conditions: tested as the 11C-labelled form; outline: as §3
[17] = target: T1, Glutamate NMDA receptor (Rattus norvegicus); test: Binding affinity to glycine binding site of NMDA receptor in hippocampus of rat brain by autoradiography in presence of glycine; type: tissue-based; conditions: tested as the 11C-labelled form; outline: as §3
[18] = target: T1, Glutamate NMDA receptor (Rattus norvegicus); test: Binding affinity to glycine binding site of NMDA receptor in cerebral cortex of rat brain by autoradiography; type: tissue-based; conditions: tested as the 11C-labelled form; outline: as §2
[19] = target: T1, Glutamate NMDA receptor (Rattus norvegicus); test: Binding affinity to glycine binding site of NMDA receptor in cerebellum of rat brain by autoradiography; type: tissue-based; conditions: tested as the 11C-labelled form; outline: as §2
[20] = target: T1, Glutamate NMDA receptor (Rattus norvegicus); test: Binding affinity to glycine binding site of NMDA receptor in hippocampus of rat brain by autoradiography in presence of glycine-site antagonist MDL-105519; type: tissue-based; conditions: tested as the 11C-labelled form; outline: as §3
[21] = target: T1, Glutamate NMDA receptor (Rattus norvegicus); test: Binding affinity to glycine binding site of NMDA receptor in hippocampus of rat brain by autoradiography; type: tissue-based; conditions: tested as the 11C-labelled form; outline: as §2
[22] = target: T1, Glutamate NMDA receptor (Rattus norvegicus); test: Binding affinity to glycine binding site of NMDA receptor in striatum of rat brain by autoradiography; type: tissue-based; conditions: tested as the 11C-labelled form; outline: as §2
[23] = target: Glutamate NMDA receptor; test: Binding affinity to glycine binding site of NMDA receptor in rat brain; type: tissue-based
[24] = Metabolic stability in ddY mouse brain at 7.4 MBq, iv after 30 mins by radio-TLC analysis; type: ADME, organism-based; conditions: 40 MBq, in the assay text read “40 MBq” for “7.4 MBq”, read-out: Activity
Outline: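 Mice received [11C]radioligand (40 MBq) iv and were killed at 30 min. Whole brain was homogenized in ice-cold MeOH and centrifuged at 10,000 rpm for 1 min at 4 °C. Extracts were analysed by radio-TLC using CHCl3/CH3CN 3:1, CHCl3/MeOH 9:1, or CH3CN as mobile phase; intact parent fraction was recorded.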

[25] = Metabolic stability in ddY mouse blood at 7.4 MBq, iv after 30 mins by radio-TLC analysis; type: ADME, organism-based; conditions: 40 MBq, in the assay text read “40 MBq” for “7.4 MBq”, read-out: Activity
[26] = Plasma protein binding in rat at 0.67 to 0.89 […] after 30 mins by ultrafiltration; type: ADME, cell-free; conditions: read-out: PPB (converted)
Outline: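 Rat serum was diluted 10-fold in 66 mM phosphate buffer (pH 7.4) containing [11C]radioligand (0.67–0.89 MBq) and incubated 30 min at 30 °C. It was then ultrafiltered by centrifugation at 2000 rpm for 15 min. Radioactivity in whole plasma and in filtrate was counted to give % bound (mean, n=3).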

[27] = Biodistribution in ddY mouse cerebrum assessed per gram of tissue at 40 MBq, iv after 30 mins by gamma counting in presence of 5-ethyl-7-chloro-4-hydroxy-3-(3-[11C]methylaminophenyl)-2(1H)-quinolone; type: ADME, organism-based; conditions: in vivo, 0.5 h, in the assay text read “7.4 MBq” for “40 MBq”
Outline: (§4)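 Blocking study: [11C]radioligand was mixed with unlabeled ligand (2 mg/kg) and injected iv into ddY mice. Animals were killed at 30 min; blood, cerebrum and cerebellum were gamma-counted and expressed as % dose/g and tissue/blood ratios. Comparison with controls used the Mann–Whitney U-test.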

[28] = tested on: Blood; test: Biodistribution in ddY mouse blood assessed per gram of tissue at 40 MBq, iv after 30 mins by gamma counting in presence of 5-ethyl-7-chloro-4-hydroxy-3-(3-[11C]methylaminophenyl)-2(1H)-quinolone; type: ADME, organism-based; conditions: in vivo, 0.5 h; outline: as §4
[29] = tested on: Cerebellum; test: Biodistribution in ddY mouse cerebellum assessed per gram of tissue at 40 MBq, iv after 30 mins by gamma counting in presence of 5-ethyl-7-chloro-4-hydroxy-3-(3-[11C]methylaminophenyl)-2(1H)-quinolone; type: ADME, organism-based; conditions: in vivo, 0.5 h, in the assay text read “7.4 MBq” for “40 MBq”; outline: as §4
[30] = Ratio of drug level in cerebellum to blood of ddY mouse at 40 MBq, iv after 30 mins in presence of 5-ethyl-7-chloro-4-hydroxy-3-(3-[11C]methylaminophenyl)-2(1H)-quinolone; type: ADME, organism-based; conditions: in vivo, 0.5 h, in the assay text read “7.4 MBq” for “40 MBq”; outline: as §4
[31] = Ratio of drug level in cerebrum to blood of ddY mouse at 40 MBq, iv after 30 mins in presence of 5-ethyl-7-chloro-4-hydroxy-3-(3-[11C]methylaminophenyl)-2(1H)-quinolone; type: ADME, organism-based; conditions: in vivo, 0.5 h, in the assay text read “7.4 MBq” for “40 MBq”; outline: as §4
[32] = tested on: Cerebellum; test: Biodistribution in mouse cerebellum assessed per gram of tissue at 7.4 MBq, iv after 1 min by gamma counting; type: ADME, organism-based; conditions: in vivo
[33] = Biodistribution in mouse cerebrum assessed per gram of tissue at 7.4 MBq, iv after 1 min by gamma counting; type: ADME, organism-based; conditions: in vivo
[34] = Ratio of drug level in cerebellum to blood of mouse at 7.4 MBq, iv after 1 min; type: ADME, organism-based
Outline: (§5)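 ddY mice (35–45 g) received ca. 7.4 MBq ¹¹C-labelled ligand (0.2 ml) by tail-vein injection and were decapitated at 1 min. Cerebrum and cerebellum were dissected, and radioactivity was gamma-counted with decay correction and expressed as % injected dose per gram tissue. The value is the tissue-to-blood ratio of % dose/g.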

[35] = tested on: Blood; test: Biodistribution in mouse blood assessed per gram of tissue at 7.4 MBq, iv after 1 min by gamma counting; type: ADME, organism-based; conditions: in vivo
[36] = Ratio of drug level in cerebrum to blood of mouse at 7.4 MBq, iv after 1 min; type: ADME, organism-based; outline: as §5

Structure (SMILES): CNc1cc(Cl)cc2[nH]c(=O)c(-c3cccc(OC)c3)c(O)c12
Ki [1]: 0.715 µM

Structure (SMILES): CNc1ccc(Cc2cccc(-c3c(O)c4ccc(Cl)cc4[nH]c3=O)c2)cc1
logD at 0.25 h [12]: 3
Activity [13]: Active
Ki [1]: 0.0117 µM
Activity [14]: 46%
Activity [15]: 58%
Activity [16]: 58%
Activity [17]: 46%
Activity [18]: Active
Activity [19]: 30%
Activity [20]: 58%
Activity [21]: 70%
Activity [22]: Active

Structure (SMILES): CCc1cc(Cl)cc2[nH]c(=O)c(-c3cccc(N[11CH3])c3)c(O)c12
Kp at 0.5 h [2]: 0.058
remaining at 0.5 h [24]: 70%
Kp at 1 min [3]: 0.042
Drug uptake [4]: 0.47 %ID
remaining at 0.5 h [25]: 93%
Drug uptake [5]: 0.38 %ID/g
Drug uptake [6]: 0.87 %ID
Kp at 0.5 h [7]: 0.042
fraction unbound at 0.5 h [26]: 0.29
Drug uptake [8]: 20.91 %ID
Drug uptake [27]: 0.34 %ID
Kp at 1 min [9]: 0.022
Drug uptake [28]: 7.77 %ID
Drug uptake [29]: 0.34 %ID
Ratio [30]: 0.044
Drug uptake [10]: 9.08 %ID/g
Ratio [31]: 0.044
Drug uptake [11]: 0.53 %ID/g

Structure (SMILES): CN(C)c1ccc(Cc2cccc(-c3c(O)c4ccc(Cl)cc4[nH]c3=O)c2)cc1
Ki [1]: 0.0222 µM

Structure (SMILES): [11CH3]Oc1ccc(Cc2cccc(-c3c(O)c4ccc(Cl)cc4[nH]c3=O)c2)cc1
Kp at 0.5 h [2]: 0.068
Drug uptake [32]: 0.36 %ID
Drug uptake [33]: 0.32 %ID
Kp at 1 min [34]: 0.043
Drug uptake [5]: 0.2 %ID/g
Kp at 0.5 h [7]: 0.051
Drug uptake [35]: 8.37 %ID
Drug uptake [10]: 3.46 %ID/g
Drug uptake [11]: 0.24 %ID/g
Kp at 1 min [36]: 0.038

Continued, values first:

Kp at 0.5 h [2]: 0.042
Kp at 1 min [3]: 0.026
Drug uptake [4]: 0.5 %ID
Drug uptake [5]: 0.32 %ID/g
Drug uptake [6]: 0.72 %ID
Kp at 0.5 h [7]: 0.03
Drug uptake [8]: 29.16 %ID
Kp at 1 min [9]: 0.018
Drug uptake [10]: 10.66 %ID/g
Drug uptake [11]: 0.44 %ID/g
Structure (SMILES): CCc1cc(Cl)cc2[nH]c(=O)c(-c3cccc(O[11CH3])c3)c(O)c12

Ki [23]: 0.0103 µM
Structure (SMILES): COc1cccc(-c2c(O)c3c(I)cc(Cl)cc3[nH]c2=O)c1

Activity [13]: Active
Ki [1]: 0.0118 µM
Activity [14]: 59%
Activity [15]: 64%
Activity [16]: 64%
Activity [17]: 59%
Activity [18]: Active
Activity [19]: 75%
Activity [20]: 64%
Activity [21]: 89%
Activity [22]: Active
Structure (SMILES): CCc1cc(Cl)cc2[nH]c(=O)c(-c3cccc(NC)c3)c(O)c12

Source: ChEMBL document CHEMBL1152423, “Development of N-[11C]methylamino 4-hydroxy-2(1H)-quinolone derivatives as PET radioligands for the glycine-binding site of NMDA receptors” (Bioorg Med Chem, 2009)
